# Results published in ChEMBL document CHEMBL4196168 (J Med Chem, 2018).
# The source made the active and inactive calls. No cut-off for these calls is given here.
# Assays:
# [1] = target: Transthyretin (Homo sapiens) (UniProt P02766); assay: Binding affinity to transthyretin in human serum assessed as protein stabilization at 2:1 compound to TTR ratio after 72 hrs by Western blot
# [2] = target: Transthyretin (Homo sapiens) (UniProt P02766); assay: Binding affinity to transthyretin in human serum assessed as protein occupancy at 2:1 compound to TTR ratio by fluorescent probe exclusion assay
# [3] = target: Transthyretin (Homo sapiens) (UniProt P02766); assay: Binding affinity to transthyretin (unknown origin) assessed as free enthalpy changes by ITC method
# [4] = target: Transthyretin (Homo sapiens) (UniProt P02766); assay: Binding affinity to transthyretin (unknown origin) assessed as free TdeltaS changes by ITC method
# [5] = target: Transthyretin (Homo sapiens) (UniProt P02766); assay: Binding affinity to transthyretin (unknown origin) in pH 7.4 PBS buffer assessed as protein occupancy at 1:1 compound to TTR ratio by fluorescent probe exclusion assay
# [6] = target: Transthyretin (Homo sapiens) (UniProt P02766); assay: Binding affinity to transthyretin (unknown origin) assessed as free energy changes by ITC method
# [7] = Cmax in human at 250 mg bid; assay type: ADME, organism-based; parameters: dose 250 mg; conditions: in vivo
# [8] = target: Transthyretin (Homo sapiens) (UniProt P02766); conditions: 20 uM
# [9] = target: Transthyretin (Homo sapiens) (UniProt P02766); assay: Binding affinity to transthyretin (unknown origin) in human serum assessed as protein occupancy at 200 uM by fluorescent probe exclusion assay
# [10] = target: Transthyretin (Homo sapiens) (UniProt P02766); conditions: 10 uM
# [11] = target: Transthyretin (Homo sapiens) (UniProt P02766); conditions: 10 uM; remark: listed apart in the source
# [12] = target: T1, Transthyretin (Canis lupus familiaris) (UniProt A0A8I3NFK0); assay: Binding affinity to transthyretin in dog serum assessed as protein stabilization at 10 uM by Western blot
# Method in brief: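 Pooled dog serum with compound (10 μM) or DMSO acidified in acetate buffer pH 4.0 for 0 and 72 h, glutaraldehyde crosslinked, SDS-PAGE, immunoblotted with anti-TTR antiserum (1:2,000); tetramer band intensity expressed relative to DMSO control at 0 hr; mean ± SD, n = 3.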
# [13] = target: Transthyretin (Homo sapiens) (UniProt P02766); conditions: 10 uM; remark: listed apart in the source
# [14] = target: T1, Transthyretin (Canis lupus familiaris); assay: Binding affinity to transthyretin in dog serum assessed as protein occupancy at 10 uM by fluorescent probe exclusion assay
# Method in brief: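 Pooled commercial beagle dog serum (TTR 4.6 μM) with compound (10 μM, from DMSO stock) and FPE probe (final 3.6 μM); fluorescence ex 328/em 384 nm read for 6 hr at rt; % occupancy at 3 hr versus probe-alone DMSO control; mean ± SD, n = 4.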
# Albumin [15] = target: T2, Albumin (Homo sapiens, UniProt P02768); assay: Binding affinity to human serum albumin assessed as compound level bound to protein at 30 uM measured 124 hrs after dialysis; assay type: ADME; conditions: isolated protein, 24 h, in the assay text read “24 hrs” for “124 hrs”
# T2 sequence (P02768 whole entry): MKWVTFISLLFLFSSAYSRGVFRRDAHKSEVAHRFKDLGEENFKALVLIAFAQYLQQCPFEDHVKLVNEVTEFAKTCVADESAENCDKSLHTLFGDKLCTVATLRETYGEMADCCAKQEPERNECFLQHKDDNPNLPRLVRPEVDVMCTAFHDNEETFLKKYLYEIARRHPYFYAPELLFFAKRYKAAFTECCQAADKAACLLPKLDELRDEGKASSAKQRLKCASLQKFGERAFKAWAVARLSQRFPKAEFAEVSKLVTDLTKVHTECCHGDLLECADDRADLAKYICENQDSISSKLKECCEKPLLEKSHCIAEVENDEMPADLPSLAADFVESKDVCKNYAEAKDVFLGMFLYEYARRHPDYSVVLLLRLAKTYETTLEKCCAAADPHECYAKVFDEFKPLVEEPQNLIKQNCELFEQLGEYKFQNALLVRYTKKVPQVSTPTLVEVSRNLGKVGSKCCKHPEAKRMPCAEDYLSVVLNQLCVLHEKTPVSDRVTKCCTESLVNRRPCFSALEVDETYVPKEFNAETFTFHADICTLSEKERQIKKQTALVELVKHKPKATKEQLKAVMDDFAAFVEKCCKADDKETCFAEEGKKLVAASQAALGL
# Method in brief: (§1)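 Compound (30 μM) preincubated 1 hr at 37 °C with purified human serum albumin (600 μM) in 10 mM sodium phosphate, 100 mM KCl, 1 mM EDTA, pH 7.6; gel filtration, then dialysis against buffer 24 hr at room temperature; albumin-bound compound quantified by HPLC at time zero and after dialysis; mean ± SD, n = 3.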
# Albumin [16] = target: T2, Albumin; assay: Binding affinity to human serum albumin; assay type: ADME
# [17] = target: Transthyretin (Homo sapiens) (UniProt P02766); conditions: 10 uM; remark: listed apart in the source
# [18] = target: Transthyretin (Homo sapiens) (UniProt P02766); conditions: 10 uM; remark: listed apart in the source
# Albumin [19] = target: T2, Albumin; assay: Binding affinity to human serum albumin assessed as compound level bound to protein at 30 uM measured immediately after gel filtration; assay type: ADME; conditions: isolated protein; method in brief: as §1
# [20] = Cmax in human at 80 mg qd; assay type: ADME, organism-based; parameters: dose 80 mg; conditions: in vivo
# Canis familiaris [21] = assay: In-vivo binding affinity to transthyretin in beagle dog serum assessed as protein occupancy measured on day 7 at 50 to 200 mg/kg/day dosed daily via oral gavage for 7 days by fluorescent probe exclusion assay; assay type: functional, Canis lupus familiaris
# Method in brief: (§2)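 Male and female beagle dogs gavaged daily 7 days with vehicle (6M/6F) or compound in 0.5% methylcellulose at 50 (2M/2F), 100 (2M/2F) or 200 mg/kg (6M/6F); jugular serum taken pre-dose day 1, pre-dose day 7 and 1 hr post-dose day 7; TTR occupancy by serum FPE assay, read at 3 hr.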
# Albumin [22] = target: T2, Albumin; assay: Binding affinity to human serum albumin by ITC method; assay type: ADME
# Canis familiaris [23] = assay: In-vivo binding affinity to transthyretin in beagle dog serum assessed as protein occupancy 20 mg/kg/day […] dosed as single administration via oral gavage; assay type: functional, organism-based; conditions: Canis lupus familiaris
# Method in brief: (§3)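 Beagle dogs (2M/2F per group) received one oral gavage dose of 5 or 20 mg/kg in 0.5% methylcellulose; serum collected pre-dose and at 2, 4, 6, 8, 12, 24 hr; compound level by LCMS and TTR occupancy by FPE assay in serum (probe plus DMSO added).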
# Canis familiaris [24] = assay: In-vivo binding affinity to transthyretin in beagle dog serum assessed as protein occupancy at 50 to 200 mg/kg/day dosed daily via oral gavage for 7 days by fluorescent probe exclusion assay; assay type: functional, organism-based; conditions: Canis lupus familiaris; method in brief: as §2
# Canis familiaris [25] = assay: In-vivo binding affinity to transthyretin in beagle dog serum assessed as protein occupancy measured at 1 hr post dose on day 7 at 50 to 200 mg/kg/day dosed daily via oral gavage for 7 days by fluorescent probe exclusion assay; assay type: functional, Canis lupus familiaris; method in brief: as §2
# Canis familiaris [26] = assay: In-vivo binding affinity to transthyretin in beagle dog serum assessed as protein occupancy 5 mg/kg/day […] dosed as single administration via oral gavage; assay type: functional, organism-based; conditions: Canis lupus familiaris; method in brief: as §3
Activity [1] [%],Occ [2] [%],deltaH [3] [kcal/mol],TdeltaS [4] [kcal/mol],Occ [5] [%],deltaG [6] [kcal/mol],SMILES,also measured
70.4,63.2,-6.49,2.5,38.5,-8.99,COC(=O)c1ccc(F)c(OCCCc2c(C)n[nH]c2C)c1,–
23.2,20.8,-2.1,6,17.2,-8.1,CCc1n[nH]c(CC)c1CCCOc1cc(C(=O)O)ccc1F,–
–,–,-8.38,0.34,28.7,–,O=C(O)c1cc(-c2ccc(F)cc2F)ccc1O [DIFLUNISAL],Cmax [7]: 200 µM; Occ [8]: 65%
86.7,75.9,-9.82,-0.21,58.3,-9.61,Cc1n[nH]c(C)c1CCCOc1cc(C(=O)O)ccc1I,–
32.1,43,-4.73,4.27,29.7,-9,Cc1nn(C)c(C)c1CCCOc1cc(C(=O)O)ccc1F,–
41.5,49,-5,6.39,49.9,–,O=C(O)c1ccc2nc(-c3cc(Cl)cc(Cl)c3)oc2c1,Occ [9]: 65%; Occ [10]: Active; Occ [11]: 68.2%; Activity [12]: Active; Occ [13]: 41.5%; Activity [14]: Active; PB (Albumin [15]): 18.8 µM; Kd (Albumin [16]): 2.5 µM; Occ [17]: Active; Occ [18]: Active; PB (Albumin [19]): 24.1 µM; Cmax [20]: 20 µM
–,–,–,–,–,–,Cc1n[nH]c(C)c1CCCOc1cc(C(=O)O)ccc1F [ACORAMIDIS],Occ (Canis familiaris [21]): 81 - 94%; Kd (Albumin [22]): 8 µM; Activity [12]: Active; Activity (Canis familiaris [23]): Active; Activity [14]: Active; PB (Albumin [15]): 7.8 µM; Activity (Canis familiaris [24]): Dose-dependent effect; Occ (Canis familiaris [25]): >97%; PB (Albumin [19]): 18.3 µM; Activity (Canis familiaris [26]): Active
